Tests used:
[1] = biological target: Hypoxia-inducible factor 1-alpha (Homo sapiens, UniProt Q16665); assay: Inhibition of hypoxia-induced HIF1alpha activation in human HeLa cells after 12 hrs by HRE-luciferase reporter gene assay; format: cell-based
Method in brief: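 HeLa cells stably carrying HRE(×5)-luciferase reporter, incubated 12 h with or without drug under hypoxic conditions. Supernatant removed, then luciferase assay. IC50 is concentration halving relative light units, read from semi-logarithmic dose–response plots; mean ± SD of triplicates.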

[2] = tested on: HeLa; assay: Growth inhibition of human HeLa cells after 48 hrs by MTT assay; format: functional
Method in brief: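 HeLa cells exposed 48 h under normoxia to 100 nM–100 μM compound; viable cells measured by MTT. GI50 read from semi-logarithmic dose–response plots; mean ± SD of triplicate samples.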

Sequence of Hypoxia-inducible factor 1-alpha (Q16665 whole entry): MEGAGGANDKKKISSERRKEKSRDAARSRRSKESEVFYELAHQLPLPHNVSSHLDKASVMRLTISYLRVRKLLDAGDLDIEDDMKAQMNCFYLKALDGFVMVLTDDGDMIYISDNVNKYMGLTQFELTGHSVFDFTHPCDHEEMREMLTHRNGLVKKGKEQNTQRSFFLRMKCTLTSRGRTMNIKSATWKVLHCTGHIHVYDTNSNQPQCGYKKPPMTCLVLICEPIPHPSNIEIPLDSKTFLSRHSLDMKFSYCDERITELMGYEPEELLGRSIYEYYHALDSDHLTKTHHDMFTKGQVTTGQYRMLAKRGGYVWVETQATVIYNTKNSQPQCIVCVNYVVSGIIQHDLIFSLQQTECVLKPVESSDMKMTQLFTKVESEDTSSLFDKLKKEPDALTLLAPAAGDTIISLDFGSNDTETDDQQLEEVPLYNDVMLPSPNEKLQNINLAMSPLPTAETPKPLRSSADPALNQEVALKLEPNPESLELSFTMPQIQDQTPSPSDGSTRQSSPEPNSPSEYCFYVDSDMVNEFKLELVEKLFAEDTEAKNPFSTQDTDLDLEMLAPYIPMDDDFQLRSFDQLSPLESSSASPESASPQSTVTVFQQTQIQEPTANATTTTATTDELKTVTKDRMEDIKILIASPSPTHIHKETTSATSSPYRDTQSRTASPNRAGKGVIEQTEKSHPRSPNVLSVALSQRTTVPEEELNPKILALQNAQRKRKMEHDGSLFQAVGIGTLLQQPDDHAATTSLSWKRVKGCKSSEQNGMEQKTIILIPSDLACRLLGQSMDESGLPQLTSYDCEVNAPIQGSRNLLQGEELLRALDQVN

Compound | IC50 [1] | GI50 [2]
CC1(C)OB(c2ccc(O)c(NC(=O)COc3ccc(C4CCCCC4)cc3)c2)OC1(C)C | 70.4 µM | 13.4 µM
CC(C)(C)c1ccc(OCC(=O)Nc2cc(B3OC(C)(C)C(C)(C)O3)ccc2O)cc1 | 35.3 µM | 12.1 µM
CC1(C)OB(c2ccc(O)c(NC(=O)COc3ccc(-c4ccccc4)cc3)c2)OC1(C)C | > 100 µM | 5.8 µM
CCc1ccc(OCC(=O)Nc2cc(B3OC(C)(C)C(C)(C)O3)ccc2O)cc1 | 91.8 µM | 8.6 µM
Cc1ccc(OCC(=O)Nc2cc(B3OC(C)(C)C(C)(C)O3)ccc2O)cc1 | 90.6 µM | 17.7 µM
O=C(COc1ccc(C23CC4CC(CC(C4)C2)C3)cc1)Nc1cc(B(O)O)ccc1O | 4.6 µM | 15.2 µM
O=C(COc1ccc(C23CC4CC(CC(C4)C2)C3)cc1)Nc1cc(C(=O)O)ccc1O | 3.1 µM | 51.6 µM
CC1(C)OB(c2ccc(O)c(NC(=O)COc3ccc(C45CC6CC(CC(C6)C4)C5)cc3)c2)OC1(C)C | 3.1 µM | 16 µM

Results, then the compound that gave them:

IC50 [1] | GI50 [2] | Compound
84.8 µM | 29.2 µM | O=C(COc1ccc(C2CCCCC2)cc1)Nc1cc(B(O)O)ccc1O
> 100 µM | 14.9 µM | CCc1ccc(OCC(=O)Nc2cc(B(O)O)ccc2O)cc1
40.3 µM | 21.3 µM | CC(C)(C)c1ccc(OCC(=O)Nc2cc(B(O)O)ccc2O)cc1
> 100 µM | 25.7 µM | Cc1ccc(OCC(=O)Nc2cc(B(O)O)ccc2O)cc1
> 100 µM | 85.9 µM | O=C(COc1ccc(-c2ccccc2)cc1)Nc1cc(B(O)O)ccc1O

— ChEMBL document CHEMBL1156864, “Boron-containing phenoxyacetanilide derivatives as hypoxia-inducible factor (HIF)-1alpha inhibitors” (Bioorg Med Chem Lett, 2010)
